Assay results published in ChEMBL document CHEMBL4513216, “Probing the Open Global Health Chemical Diversity Library for Multistage-Active Starting Points for Next-Generation Antimalarials” (ACS Infect Dis, 2020).

Assay: Toxicity liver stage against HepG2, at 10uM
Type: cell-based
Set-up: test concentration 10 uM, cell line HepG2-A16-CD81EGFP
Details: human, HepG2-A16-CD81EGFP cells; read-out: INHIBITION
Method in brief: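 Uninfected HepG2-A16-CD81EGFP cells, 3 × 10^3 per well, 1536-well, plated on prespotted compound at 10 μM final, parasite-free screening media added to match infected plates; puromycin 10 μM positive, DMSO 0.5% negative; run in parallel with 48 h PbLuc assay at 37 °C, 5% CO2; viability by CellTiter-Glo luminescence, normalized to controls.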

Row | SMILES | cytotoxicity at 10 µM [%]
1 | CS(=O)(=O)NCC1CCCCN1C(=O)c1csc(-c2ccsc2)n1 (stereo not given) | -5.89
2 | CCc1c(C)nc(-n2nc(-c3cccs3)cc2N)[nH]c1=O | -4.47
3 | CN(C)C(CNC(=O)NCCOc1ccccc1)c1ccco1 (stereo not given) | -6.2
4 | CCOCCC(=O)NC(c1noc(C)n1)c1ccccc1F (stereo not given) | 0.101
5 | CSCCC(=O)N1CCN(CC(C)(C)O)CC1 | -5.85
6 | NC(=O)CSc1ccccc1NCc1nc(C2CC2)no1 | 1.12
7 | CN(CCCNC(=O)c1cccc(OCC(N)=O)c1)CC(F)(F)F | -10.4
8 | Cn1cc(N2CCCC(Nc3ccc4c(c3)NC(=O)CC4)C2=O)cn1 (stereo not given) | -1.61
9 | CCOCCOC(C)C(=O)Nc1ccc2[nH]c(C)cc2c1 (stereo not given) | 5.35
10 | Cn1c(C2CC2)nc2cc(NC(=O)C3(O)CCCC3)ccc21 | 2.84
11 | COCCN1CCN(CC(O)c2cc(OC)ccc2OC)CC1 (stereo not given) | 3
12 | Cc1ccccc1OCCSc1nnc(CC2CCS(=O)(=O)C2)n1C (stereo not given) | 1.27
13 | CC1CCN(C(=O)Cn2cc(I)cn2)CC1 | 2.19
14 | CN(Cc1ccc(Cl)s1)C(=O)c1ccccc1OCC(N)=O | -9.2
15 | Cc1cc(N(C)C)nc(N2CCN(Cc3nccn3C)CC2)n1 | -4.05
16 | Cn1cccc(NC(=O)COc2ccc(Br)cc2)c1=O | 8.35
17 | CC(C)C(=O)NCCCNC(=O)Nc1cc(-c2ccccc2)ns1 | 20.3
18 | CCC(C)(C)C(=O)N1CCN(C2=NCC(C)S2)CC1 (stereo not given) | -144
19 | CC(=O)N(C)CCc1nc(-c2cc(C(N)=O)co2)cs1 | -4.99
20 | Cc1ccc(-c2nn3c(nc2=O)-c2ccccc2NC3C(=O)O)cc1C (stereo not given) | 19.3
21 | O=C(N1CCC(O)(C(F)(F)F)C1)C1(c2cccc(Cl)c2)CC1 (stereo not given) | -2.72
22 | CCc1nc(N2CCC3(CC2)CC(=O)N(Cc2ccc(Cl)cc2)C3)no1 | 4.48
23 | Cc1nccc(-c2ccccc2)c1C(=O)N1CC[C@](C)(O)C(C)(C)C1 | -3.45

Row | SMILES | cytotoxicity at 10 µM [%]
24 | CCCc1nnc(N(C)CC2CCN(CC(C)C)CC2)o1 | 6.05
25 | O=C1CCCN1CCc1noc(-c2ccsc2)n1 | 8.35
26 | CC(C)NC(=O)CNC(C)COc1ccccc1 (stereo not given) | -5.66
27 | CCC(CNC(=O)c1cc(CC(C)C)nn1C)N(C)CC (stereo not given) | -5.99
28 | CSc1ccc(CN2CCn3nc(CNC(C)=O)cc3C2)cc1 | 17.4
29 | CN(Cc1n[nH]c2c1CCCCC2)C(=O)c1cc(-c2cccn2C)n[nH]1 | 3.02
30 | O=C(O)[C@@H]1CN(C(=O)CSCC2CC2)C[C@H]1c1ccccn1 | 5.35
31 | CCn1c(N)nc2cc(C(=O)N3CCN(c4ccncc4)CC3)cnc21 | -8.3
32 | CCn1c(C)nnc1SCCNC(=O)CC1CCc2ccccc21 (stereo not given) | -1.26
33 | Cc1ccc(CSc2nc(N)cc(NCC(=O)N3CCNCC3)n2)cc1 | -4.62
34 | Cc1ccc2nc(-c3nc4c([nH]3)CCCNC4=O)cn2c1 | 4.42
35 | O=C1N(C2CCCCC2)CCCC12CCN(S(=O)(=O)c1cccnc1)C2 (stereo not given) | 6
36 | COc1c(C2CCCN2C(=O)CCNc2ncccn2)c(C)nn1C (stereo not given) | -5.1
37 | c1ccc2oc(CN3CCCC3c3noc(C4CC4)n3)nc2c1 (stereo not given) | -4.04
38 | Cn1cc(-c2nc(CN3CCCCC3Cn3cncn3)cs2)cn1 (stereo not given) | -17.4
39 | Cc1ccc(-c2ncc(C(=O)NCCNC(=O)C3CC3)s2)c(C)c1 | -23.8
40 | Cc1ccc(N2CCCC(NCc3c(C)noc3C)C2)nn1 (stereo not given) | -5.88
41 | CC1c2ncc(CNC(=O)C3CC3)n2CCN1Cc1ccccn1 (stereo not given) | 8.18
42 | CCN1CC[C@@]2(C(=O)N(C)C)CCN(S(=O)(=O)c3ccccc3)CC[C@@H]12 | 1.26
43 | COCc1nn(CC2CC2)c2c1CN(Cc1cncn1C)CC2 | 3.94
44 | CC(=O)c1ccc(C(=O)N2C[C@H]3CC[C@@H](C2)N(CC2CCC2)C3)s1 | -5.79
45 | CN1C(=O)[C@@H]2CC[C@H]1CN(C(=O)c1nnc3n1CCCCC3)C2 | -6.34
